Reference: ChEMBL document CHEMBL1143542, “Structure-activity relationships of bivalent aminoglycosides and evaluation of their microbiological activities” (2005)
≈ marks a conversion by molar mass, not a printed value. Blank lines part the entries; values can stand above or below the compound they belong to.

What was measured:
[1] = test system: Pseudomonas aeruginosa; assay: Susceptibility testing against Pseudomonas aeruginosa PAE_NUH03; R=Resistant; type: functional, organism-based
Method in brief: (§1)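 Disk diffusion susceptibility profiling of P. aeruginosa reference and clinical isolates against empirically used antipseudomonal antibiotics. Each isolate was categorised as susceptible, intermediate or resistant.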

[2] = test system: Pseudomonas aeruginosa; assay: Susceptibility testing against Pseudomonas aeruginosa PAE_NUH07; R=Resistant; type: functional, organism-based; method in brief: as §1
[3] = test system: Pseudomonas aeruginosa; assay: Susceptibility testing against Pseudomonas aeruginosa PAE_NUH06; R=Resistant; type: functional, organism-based; method in brief: as §1
[4] = test system: Pseudomonas aeruginosa; assay: Susceptibility testing against Pseudomonas aeruginosa PAE_NUH19; R=Resistant; type: functional, organism-based; method in brief: as §1
[5] = test system: Pseudomonas aeruginosa; assay: Susceptibility testing against Pseudomonas aeruginosa PAE_NUH18; R=Resistant; type: functional, organism-based; method in brief: as §1
[6] = test system: Pseudomonas aeruginosa; assay: Susceptibility testing against Pseudomonas aeruginosa PAE_NUH20; S=Susceptible; type: functional, organism-based
Method in brief: (§2)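 Disk diffusion susceptibility profiling against a panel of empirically used antipseudomonal antibiotics. Each strain was categorised as susceptible (S) or intermediate (I).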

[7] = test system: Pseudomonas aeruginosa; assay: Susceptibility testing against Pseudomonas aeruginosa PAE_NUH23; I=Intermediate; type: functional, organism-based; method in brief: as §1
[8] = test system: Pseudomonas aeruginosa; assay: Susceptibility testing against Pseudomonas aeruginosa PAE_NUH01; R=Resistant; type: functional, organism-based; method in brief: as §1
[9] = test system: Pseudomonas aeruginosa; assay: Susceptibility testing against Pseudomonas aeruginosa PAE_NUH05; R=Resistant; type: functional, organism-based; method in brief: as §1
[10] = test system: Pseudomonas aeruginosa; assay: Susceptibility testing against Pseudomonas aeruginosa ATCC 27853; R=Resistant; type: functional, organism-based; method in brief: as §1
[11] = test system: Pseudomonas aeruginosa; assay: Susceptibility testing against Pseudomonas aeruginosa PAE_NUH04; R=Resistant; type: functional, organism-based; method in brief: as §1
[12] = test system: Pseudomonas aeruginosa; assay: Susceptibility testing against Pseudomonas aeruginosa PAE_NUH21; I=Intermediate; type: functional, organism-based; method in brief: as §2
[13] = test system: Pseudomonas aeruginosa; assay: Susceptibility testing against Pseudomonas aeruginosa PAE_NUH02; R=Resistant; type: functional, organism-based; method in brief: as §1
[14] = test system: Pseudomonas aeruginosa; assay: Susceptibility testing against Pseudomonas aeruginosa PAE_NUH17; S=Susceptible; type: functional, organism-based; method in brief: as §2
[15] = test system: Pseudomonas aeruginosa; assay: Susceptibility testing against Pseudomonas aeruginosa PAE_NUH22; I=Intermediate; type: functional, organism-based; method in brief: as §2
[16] = test system: Pseudomonas aeruginosa; assay: Susceptibility testing against Pseudomonas aeruginosa PAE_NUH24; I=Intermediate; type: functional, organism-based; method in brief: as §1
[17] = test system: Pseudomonas aeruginosa; assay: Susceptibility testing against Pseudomonas aeruginosa PAE_NUH25; R=Resistant; type: functional, organism-based; method in brief: as §1
[18] = test system: Pseudomonas aeruginosa; assay: Susceptibility testing against Pseudomonas aeruginosa PAE_NUH22; R=Resistant; type: functional, organism-based; method in brief: as §1
[19] = test system: Pseudomonas aeruginosa; assay: Susceptibility testing against Pseudomonas aeruginosa PAE_NUH24; R=Resistant; type: functional, organism-based; method in brief: as §1
[20] = test system: Pseudomonas aeruginosa; assay: Susceptibility testing against Pseudomonas aeruginosa PAE_NUH25; S=Susceptible; type: functional, organism-based; method in brief: as §2
[21] = test system: Pseudomonas aeruginosa; assay: Susceptibility testing against Pseudomonas aeruginosa PAE_NUH23; R=Resistant; type: functional, organism-based; method in brief: as §1
[22] = test system: Pseudomonas aeruginosa; assay: Susceptibility testing against Pseudomonas aeruginosa PAE_NUH21; R=Resistant; type: functional, organism-based; method in brief: as §1
[23] = test system: Pseudomonas aeruginosa; assay: Minimum inhibitory concentration against Pseudomonas aeruginosa PAE_NUH24; type: functional
Method in brief: (§3)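 Broth microdilution following CLSI M100-S12. Stocks were 10 mg/mL in water, diluted in Mueller–Hinton broth to a top level of 128, then serially 2-fold in plates. Bacteria in cation-adjusted Mueller–Hinton broth were mixed 1:1 with drug and incubated 16–20 h at 35 °C. MIC was the lowest concentration with no visible growth. Run in duplicate with no-antibiotic and no-inoculum (sterility) controls.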

[24] = test system: Pseudomonas aeruginosa; assay: Minimum inhibitory concentration against Pseudomonas aeruginosa PAE_NUH22; type: functional; method in brief: as §3
[25] = test system: Pseudomonas aeruginosa; assay: Minimum inhibitory concentration against Pseudomonas aeruginosa PAE_NUH23; type: functional; method in brief: as §3
[26] = test system: Pseudomonas aeruginosa; assay: Minimum inhibitory concentration against Pseudomonas aeruginosa PAE_NUH18; type: functional; method in brief: as §3
[27] = test system: Pseudomonas aeruginosa; assay: In vitro minimum inhibitory concentration against Pseudomonas aeruginosa ATCC 27853; type: functional; method in brief: as §3
[28] = test system: Pseudomonas aeruginosa; assay: Minimum inhibitory concentration against Pseudomonas aeruginosa PAE_NUH20; type: functional; method in brief: as §3
[29] = test system: Escherichia coli; assay: In vitro minimum inhibitory concentration against Escherichia coli ATCC 25922; type: functional; method in brief: as §3
[30] = test system: Enterococcus faecalis; assay: In vitro minimum inhibitory concentration against Enterococcus faecalis 29212; type: functional; method in brief: as §3
[31] = test system: Staphylococcus aureus; assay: In vitro minimum inhibitory concentration against Staphylococcus aureus MRSA 3359; type: functional; method in brief: as §3
[32] = test system: Pseudomonas aeruginosa; assay: Minimum inhibitory concentration against Pseudomonas aeruginosa PAE_NUH05; type: functional; method in brief: as §3
[33] = test system: Pseudomonas aeruginosa; assay: Minimum inhibitory concentration against Pseudomonas aeruginosa PAE_NUH04; type: functional; method in brief: as §3
[34] = test system: Pseudomonas aeruginosa; assay: Minimum inhibitory concentration against Pseudomonas aeruginosa PAE_NUH17; type: functional; method in brief: as §3
[35] = test system: Pseudomonas aeruginosa; assay: Minimum inhibitory concentration against Pseudomonas aeruginosa PAE_NUH06; type: functional; method in brief: as §3
[36] = test system: Pseudomonas aeruginosa; assay: In vitro minimum inhibitory concentration against Pseudomonas aeruginosa PAO-1; type: functional; method in brief: as §3
[37] = test system: Pseudomonas aeruginosa; assay: Minimum inhibitory concentration against Pseudomonas aeruginosa PAE_NUH03; type: functional; method in brief: as §3
[38] = test system: Pseudomonas aeruginosa; assay: Minimum inhibitory concentration against Pseudomonas aeruginosa PAE_NUH01; type: functional; method in brief: as §3
[39] = test system: Pseudomonas aeruginosa; assay: Minimum inhibitory concentration against Pseudomonas aeruginosa PAE_NUH25; type: functional; method in brief: as §3
[40] = test system: Pseudomonas aeruginosa; assay: Minimum inhibitory concentration against Pseudomonas aeruginosa PAE_NUH19; type: functional; method in brief: as §3
[41] = test system: Pseudomonas aeruginosa; assay: Minimum inhibitory concentration against Pseudomonas aeruginosa PAE_NUH02; type: functional; method in brief: as §3
[42] = test system: Pseudomonas aeruginosa; assay: Minimum inhibitory concentration against Pseudomonas aeruginosa PAE_NUH21; type: functional; method in brief: as §3
[43] = test system: Pseudomonas aeruginosa; assay: Minimum inhibitory concentration against Pseudomonas aeruginosa PAE_NUH07; type: functional; method in brief: as §3
[44] = test system: Pseudomonas aeruginosa; assay: Minimum inhibitory concentration against Pseudomonas aeruginosa ATCC 27853; type: functional; method in brief: as §3
[45] = test system: Staphylococcus aureus; assay: In vitro minimum inhibitory concentration against Staphylococcus aureus ATCC 29213; type: functional; method in brief: as §3
[46] = test system: Pseudomonas aeruginosa; assay: Susceptibility testing against Pseudomonas aeruginosa PAE_NUH06; S=Susceptible; type: functional, organism-based; method in brief: as §2
[47] = test system: Pseudomonas aeruginosa; assay: Susceptibility testing against Pseudomonas aeruginosa ATCC 27853; S=Susceptible; type: functional, organism-based; method in brief: as §2
[48] = test system: Pseudomonas aeruginosa; assay: Susceptibility testing against Pseudomonas aeruginosa PAE_NUH03; S=Susceptible; type: functional, organism-based; method in brief: as §2
[49] = test system: Pseudomonas aeruginosa; assay: Susceptibility testing against Pseudomonas aeruginosa PAE_NUH21; S=Susceptible; type: functional, organism-based; method in brief: as §2
[50] = test system: Pseudomonas aeruginosa; assay: Susceptibility testing against Pseudomonas aeruginosa PAE_NUH19; S=Susceptible; type: functional, organism-based; method in brief: as §2
[51] = test system: Pseudomonas aeruginosa; assay: Susceptibility testing against Pseudomonas aeruginosa PAE_NUH22; S=Susceptible; type: functional, organism-based; method in brief: as §2
[52] = test system: Pseudomonas aeruginosa; assay: Susceptibility testing against Pseudomonas aeruginosa PAE_NUH18; S=Susceptible; type: functional, organism-based; method in brief: as §2
[53] = test system: Pseudomonas aeruginosa; assay: Susceptibility testing against Pseudomonas aeruginosa PAE_NUH05; S=Susceptible; type: functional, organism-based; method in brief: as §2
[54] = test system: Pseudomonas aeruginosa; assay: Susceptibility testing against Pseudomonas aeruginosa PAE_NUH24; S=Susceptible; type: functional, organism-based; method in brief: as §2
[55] = test system: Pseudomonas aeruginosa; assay: Susceptibility testing against Pseudomonas aeruginosa PAE_NUH23; S=Susceptible; type: functional, organism-based; method in brief: as §2
[56] = test system: Pseudomonas aeruginosa; assay: Susceptibility testing against Pseudomonas aeruginosa PAE_NUH04; S=Susceptible; type: functional, organism-based; method in brief: as §2

SMILES: O=C(N[C@H](CO)[C@H](O)c1ccc([N+](=O)[O-])cc1)C(Cl)Cl
Activity [1]: Resistant
Activity [2]: Resistant
Activity [3]: Resistant
Activity [4]: Resistant
Activity [5]: Resistant
Activity [6]: Susceptible
Activity [7]: I
Activity [8]: Resistant
Activity [9]: Resistant
Activity [10]: Resistant
Activity [11]: Resistant
Activity [12]: I
Activity [13]: Resistant
Activity [14]: Susceptible
Activity [15]: I
Activity [16]: I
Activity [17]: Resistant

SMILES: COc1cc(Cc2cnc(N)nc2N)cc(OC)c1OC.Cc1cc(NS(=O)(=O)c2ccc(N)cc2)no1
Activity [1]: Resistant
Activity [2]: Resistant
Activity [3]: Resistant
Activity [4]: Resistant
Activity [5]: Resistant
Activity [6]: Susceptible
Activity [18]: Resistant
Activity [19]: Resistant
Activity [8]: Resistant
Activity [9]: Resistant
Activity [10]: Resistant
Activity [20]: Susceptible
Activity [11]: Resistant
Activity [21]: Resistant
Activity [22]: Resistant
Activity [13]: Resistant
Activity [14]: Susceptible

MIC [23]: 32 mg/L (≈ 36.7 µM)
MIC [24]: 8 mg/L (≈ 9.16 µM)
MIC [25]: > 32 mg/L
MIC [26]: 16 mg/L (≈ 18.3 µM)
MIC [27]: 8 mg/L (≈ 9.16 µM)
MIC [28]: 16 mg/L (≈ 18.3 µM)
MIC [29]: 4 mg/L (≈ 4.58 µM)
MIC [30]: > 50 mg/L
MIC [31]: 16 mg/L (≈ 18.3 µM)
MIC [32]: 6.3 mg/L (≈ 7.22 µM)
MIC [33]: 6.3 mg/L (≈ 7.22 µM)
MIC [34]: > 32 mg/L
MIC [35]: 12.5 mg/L (≈ 14.3 µM)
MIC [36]: 8 mg/L (≈ 9.16 µM)
MIC [37]: 6.3 mg/L (≈ 7.22 µM)
MIC [38]: 12.5 mg/L (≈ 14.3 µM)
MIC [39]: 8 mg/L (≈ 9.16 µM)
MIC [40]: 16 mg/L (≈ 18.3 µM)
MIC [41]: 6.3 mg/L (≈ 7.22 µM)
MIC [42]: 16 mg/L (≈ 18.3 µM)
MIC [43]: 6.3 mg/L (≈ 7.22 µM)
MIC [44]: 8 mg/L (≈ 9.16 µM)
MIC [45]: 1 mg/L (≈ 1.15 µM)
SMILES: CN(CCCCN(C)C[C@@H](O)CO[C@@H]1[C@@H](O)[C@H](N)C[C@H](N)[C@H]1O[C@H]1O[C@H](CN)[C@@H](O)[C@H](O)[C@H]1N)C[C@@H](O)CO[C@@H]1[C@@H](O)[C@H](N)C[C@H](N)[C@H]1O[C@H]1O[C@H](CN)[C@@H](O)[C@H](O)[C@H]1N

SMILES: CCN1CCN(C(=O)N[C@@H](C(=O)N[C@@H]2C(=O)N3[C@@H]2SC(C)(C)[C@@H]3C(=O)O)c2ccccc2)C(=O)C1=O.C[C@]1(Cn2ccnn2)[C@H](C(=O)O)N2C(=O)C[C@H]2S1(=O)=O
Activity [2]: Resistant
Activity [46]: Susceptible
Activity [47]: Susceptible
Activity [6]: Susceptible
Activity [8]: Resistant
Activity [48]: Susceptible
Activity [49]: Susceptible
Activity [50]: Susceptible
Activity [20]: Susceptible
Activity [51]: Susceptible
Activity [13]: Resistant
Activity [14]: Susceptible
Activity [52]: Susceptible
Activity [53]: Susceptible
Activity [54]: Susceptible
Activity [55]: Susceptible
Activity [56]: Susceptible
